Test [1] in a line: Antioxidant activity assessed as DPPH free radical scavenging activity incubated for 30 mins in dark condition by spectrophotometric analysis. Format: functional. The method in brief: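 Test samples dissolved in absolute ethanol at a range of concentrations; 1 mL mixed with 1 mL 0.2 mM DPPH in ethanol, kept in the dark 30 min, absorbance read at 517 nm against an ethanol blank. L-ascorbic acid as positive control. Triplicate measurements; IC50 taken from the dose-response curve by linear regression interpolation.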
(In general: Loss of DPPH colour is used to gauge radical scavenging.)

The target of test [2] is T1, Tyrosinase (Agaricus bisporus) (UniProt O42713).
T1 sequence (whole entry): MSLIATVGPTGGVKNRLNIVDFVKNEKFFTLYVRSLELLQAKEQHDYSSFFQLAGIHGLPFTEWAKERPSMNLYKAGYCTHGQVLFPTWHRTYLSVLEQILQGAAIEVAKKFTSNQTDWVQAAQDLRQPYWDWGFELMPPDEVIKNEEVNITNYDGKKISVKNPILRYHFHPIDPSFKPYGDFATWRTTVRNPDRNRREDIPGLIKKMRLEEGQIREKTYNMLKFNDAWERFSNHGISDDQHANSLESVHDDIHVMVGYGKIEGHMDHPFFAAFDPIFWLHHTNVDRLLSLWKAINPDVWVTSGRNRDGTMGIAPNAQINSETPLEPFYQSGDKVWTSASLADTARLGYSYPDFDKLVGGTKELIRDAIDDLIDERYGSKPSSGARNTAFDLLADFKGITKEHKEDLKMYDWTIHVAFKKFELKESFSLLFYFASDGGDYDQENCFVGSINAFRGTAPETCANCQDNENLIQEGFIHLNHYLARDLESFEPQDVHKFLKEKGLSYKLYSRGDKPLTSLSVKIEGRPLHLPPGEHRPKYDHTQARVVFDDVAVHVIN
The experiment in a line: Inhibition of mushroom tyrosinase at 1 g/L using […] as substrate measured after 30 mins. The method in brief:
(§1)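 Substrate L-tyrosine (0.507 g/L stock in HCl/0.2 M phosphate buffer pH 6.8). Inhibitor stock 1 g/L in DMSO, replaced by DMSO for the reference. Mushroom tyrosinase (200 U/mL stock in 0.2 M phosphate buffer pH 6.8) added last. Incubated 37 °C for 30 min, absorbance read at 475 nm. Percent inhibition from blank-corrected absorbances; triplicate; ferulic acid as positive control.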

Test [3] in a line: Antioxidant activity assessed as hydroxyl radical scavenging activity incubated for 1 hr by spectrophotometric analysis. The class given is functional. In outline: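 Phenanthroline (0.75 mM in ethanol), 0.2 M phosphate buffer pH 7.4, sample in DMSO and 0.75 mM FeSO4 (1 mL each) mixed, then 1 mL 0.01% H2O2 added. Incubated 1 h at 37 °C in a water bath, absorbance read at 536 nm. Triplicate; IC50 (mM) by regression interpolation.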

The target of another test is T2, Tyrosinase (Agaricus bisporus, UniProt O42713).
T2 sequence (O42713 whole entry): T1 sequence (whole entry)
The experiment in a line: Inhibition of mushroom tyrosinase using […] as substrate measured after 30 mins. In outline:
as §1

The source made the active and inactive calls. No cut-off for these calls is given here.

As a reminder, the IC50 is the concentration that gives 50% inhibition. Regarding `CCOC(=O)[C@@H](NC(=O)/C=C/c1ccc(O)c(OC)c1)C(C)C`, in test [1], the IC50 came to 59.6 µM. Moreover, the inhibition entry in test [2] was “Active”.
Taken in the same sequence, the figures for `CCOC(=O)[C@H](C)NC(=O)/C=C/c1ccc(O)c(OC)c1` were 46.4 µM and “Active”.
Taken in the same sequence, the figures for `CCOC(=O)[C@@H](NC(=O)/C=C/c1ccc(OC(C)=O)c(OC)c1)C(C)C` were greater than 500 µM and “Active”.
On the same counts, the results for `COc1cc(/C=C/C(=O)O)ccc1O` [FERULATE] are 35.7 µM and “Active”.
For the molecule `CCOC(=O)[C@H](CC(C)C)NC(=O)/C=C/c1ccc(O)c(OC)c1`, the IC50 in test [1] amounted to 56.1 µM. Also, the inhibition result in test [2] is “Active”.
For the molecule `O=C1O[C@H]([C@@H](O)CO)C(O)=C1O` [ASCORBIC ACID], the IC50 in test [1] came out at 80.9 µM; in test [3], 1620 µM.
On the same counts, the results for `CCOC(=O)[C@@H](NC(=O)/C=C/c1ccc(O)c(O)c1)[C@@H](C)CC` are 43.5 µM and 411 µM.
Consider `CCOC(=O)CNC(=O)/C=C/c1ccc(O)c(O)c1`, for which the IC50 in test [1] was 18.6 µM; in test [3], 340 µM.
As for `COc1cc(/C=C/C(=O)O)ccc1OC(C)=O`, in test [1], the IC50 was greater than 500 µM. The inhibition result in test [2] was “Active”.
`CCOC(=O)[C@H](Cc1ccccc1)NC(=O)/C=C/c1ccc(O)c(OC)c1`: the IC50 against Tyrosinase is less than 0.18 µM.
Consider `CCOC(=O)[C@@H](NC(=O)/C=C/c1ccc(O)c(O)c1)C(C)C`, for which the half-inhibitory concentration (IC50) in test [1] stood at 19.6 µM; in test [3], 348 µM.
Consider `CCOC(=O)[C@H](C)NC(=O)/C=C/c1ccc(OC(C)=O)c(OC)c1`, for which, in test [1], the IC50 amounted to 482 µM. In test [2], the inhibition entry is “Active”.
On to `CCOC(=O)[C@H](CC(C)C)NC(=O)/C=C/c1ccc(O)c(O)c1`, for which the values for the IC50 in test [1] and in test [3] were 28.6 µM and 373 µM, respectively.
In the case of `O=C(O)/C=C/c1ccc(O)c(O)c1` [CAFFEIC ACID], the IC50 turned out to be 27.6 µM in test [1] and 287 µM in test [3].
Turning to `CCOC(=O)[C@H](CC(C)C)NC(=O)/C=C/c1ccc(OC(C)=O)c(OC)c1`, the IC50 in test [1] was greater than 500 µM. Besides, in test [2], the inhibition result was “Active”.
For `CCOC(=O)[C@H](Cc1ccccc1)NC(=O)/C=C/c1ccc(O)c(O)c1`, the results for the IC50 (at Tyrosinase; in test [1]; in test [3]) were greater than 29 µM, 33.2 µM and 292 µM, respectively.
Turning to `CCOC(=O)[C@H](C)NC(=O)/C=C/c1ccc(O)c(O)c1`, the IC50 in test [1] stood at 29.7 µM; in test [3], 214 µM.
